Experimental data from ChEMBL document CHEMBL2150894, “Synthesis and anti-staphylococcal activity of new 4-diazopyrazole derivatives” (2012).
Converted amounts (≈) assume the structure as drawn. Blank lines part the entries; values can stand above or below the compound they belong to. The source made the active and inactive calls. The calls are words filed in the database; no cut-off is given here.

Legend:
Assay type in all cases: functional
Staphylococcus aureus [1] = experiment: Antibacterial activity against Staphylococcus aureus ATCC 6538 after 24 hrs by broth microdilution method; settings: ATCC 6538, 24 h
Method in brief: (§1)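 Broth microdilution in Mueller Hinton broth with twofold serial dilutions spanning 50 to 0.001. Each well received inoculum from a 24 h culture containing about 10⁶ cfu mL⁻¹, then incubated at 37 °C for 24 h. MIC was the lowest concentration whose OD570 matched the broth-only negative control. Veterinary isolates came from milk and food samples (IZS Sicily collection).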

Staphylococcus aureus [2] = experiment: Antibacterial activity against Staphylococcus aureus isolate 357 obtained from veterinary sample after 24 hrs by broth microdilution method; settings: isolate 357, 24 h; method in brief: as §1
Staphylococcus aureus [3] = experiment: Antibacterial activity against Staphylococcus aureus isolate 723 obtained from veterinary sample after 24 hrs by broth microdilution method; settings: isolate 723, 24 h; method in brief: as §1
Staphylococcus aureus [4] = experiment: Antibacterial activity against Staphylococcus aureus isolate 712 obtained from veterinary sample after 24 hrs by broth microdilution method; settings: isolate 712, 24 h; method in brief: as §1
Staphylococcus aureus [5] = experiment: Antibacterial activity against Staphylococcus aureus ATCC 29213 after 24 hrs by broth microdilution method; settings: ATCC 29213, 24 h; method in brief: as §1
Staphylococcus aureus [6] = experiment: Antibacterial activity against Staphylococcus aureus isolate 722 obtained from veterinary sample after 24 hrs by broth microdilution method; settings: isolate 722, 24 h; method in brief: as §1
Staphylococcus aureus [7] = experiment: Antibacterial activity against Staphylococcus aureus ATCC 25923 after 24 hrs by broth microdilution method; settings: ATCC 25923, 24 h; method in brief: as §1
Staphylococcus aureus [8] = experiment: Antibacterial activity against Staphylococcus aureus isolate 100 obtained from veterinary sample after 24 hrs by broth microdilution method; settings: isolate 100, 24 h; method in brief: as §1
Staphylococcus aureus [9] = experiment: Antibacterial activity against Staphylococcus aureus isolate 708 obtained from veterinary sample after 24 hrs by broth microdilution method; settings: isolate 708, 24 h; method in brief: as §1
Staphylococcus aureus [10] = experiment: Antibacterial activity against Staphylococcus aureus ATCC 29213 assessed as inhibition of biofilm formation at 3.1 ug/mL
Staphylococcus aureus [11] = experiment: Antibacterial activity against Staphylococcus aureus ATCC 25923 assessed as inhibition of biofilm formation at 3.1 ug/mL
Staphylococcus aureus [12] = experiment: Antibacterial activity against Staphylococcus aureus isolate 708 obtained from veterinary sample assessed as inhibition of biofilm formation at 3.1 ug/mL
Staphylococcus aureus [13] = experiment: Antibacterial activity against methicillin-resistant Staphylococcus aureus clinical isolate
Staphylococcus aureus [14] = experiment: Antibacterial activity against methicillin-resistant Staphylococcus aureus ATCC 43866
[15] = system: Staphylococcus epidermidis; experiment: Antibacterial activity against Staphylococcus epidermidis RP62A
Staphylococcus aureus [16] = experiment: Antibacterial activity against methicillin-resistant Staphylococcus aureus ATCC 43866 assessed as inhibition of biofilm formation at 25 ug/mL
Staphylococcus aureus [17] = experiment: Antibacterial activity against Staphylococcus aureus ATCC 29213
Method in brief: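 Broth microdilution: twofold serial dilutions of compound (range 50 to 0.001) in Mueller Hinton broth, each well inoculated with bacterial suspension from a 24 h culture containing ~10⁶ cfu/mL. Incubated 37 °C for 24 h.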

[18] = system: Staphylococcus epidermidis; experiment: Antibacterial activity against Staphylococcus epidermidis RP62A assessed as inhibition of biofilm formation at 25 ug/mL
Staphylococcus aureus [19] = experiment: Antibacterial activity against Staphylococcus aureus ATCC 29213 assessed as inhibition of biofilm formation at 25 ug/mL
[20] = system: Staphylococcus epidermidis; experiment: Antibacterial activity against Staphylococcus epidermidis RP62A assessed as inhibition of biofilm formation
Staphylococcus aureus [21] = experiment: Antibacterial activity against Staphylococcus aureus ATCC 29213 by NCCLS method

SMILES: Cc1nn(C)c([N-]C(=O)c2ccc(Cl)cc2)c1[N+]#N
MIC (Staphylococcus aureus [13]): 2 µg/mL (≈ 7.25 µM)
MIC (Staphylococcus aureus [14]): 1.5 µg/mL (≈ 5.44 µM)
MIC [15]: 1.5 µg/mL (≈ 5.44 µM)
inhibition at 25 µg/mL (Staphylococcus aureus [16]): 69.7%
MIC (Staphylococcus aureus [17]): 1.5 µg/mL (≈ 5.44 µM)
inhibition at 25 µg/mL [18]: 69.7%
inhibition at 25 µg/mL (Staphylococcus aureus [19]): 69.7%

SMILES: Cc1nn(C)c([N-]C(=O)c2ccc([N+](=O)[O-])cc2)c1[N+]#N
MIC (Staphylococcus aureus [13]): 2 µg/mL (≈ 6.99 µM)
MIC (Staphylococcus aureus [14]): 1.5 µg/mL (≈ 5.24 µM)
MIC [15]: 1.5 µg/mL (≈ 5.24 µM)
inhibition at 25 µg/mL (Staphylococcus aureus [16]): 69.7%
MIC (Staphylococcus aureus [17]): 1.5 µg/mL (≈ 5.24 µM)
inhibition at 25 µg/mL [18]: 69.7%
inhibition at 25 µg/mL (Staphylococcus aureus [19]): 69.7%

SMILES: Cc1nn(C)c([N-]C(=O)Nc2ccc(OCc3ccccc3)cc2[N+](=O)[O-])c1[N+]#N
MIC (Staphylococcus aureus [1]): > 50 µg/mL
MIC (Staphylococcus aureus [2]): > 50 µg/mL
MIC (Staphylococcus aureus [3]): > 50 µg/mL
MIC (Staphylococcus aureus [4]): > 50 µg/mL
MIC (Staphylococcus aureus [5]): > 50 µg/mL
MIC (Staphylococcus aureus [6]): > 50 µg/mL
MIC (Staphylococcus aureus [7]): > 50 µg/mL
MIC (Staphylococcus aureus [8]): > 50 µg/mL
MIC (Staphylococcus aureus [9]): > 50 µg/mL

SMILES: Cc1nn(C)c([N-]C(=O)c2ccc(Cl)cc2Cl)c1[N+]#N
MIC (Staphylococcus aureus [13]): 2 µg/mL (≈ 6.45 µM)
MIC (Staphylococcus aureus [14]): 1.5 µg/mL (≈ 4.84 µM)
MIC [15]: 1.5 µg/mL (≈ 4.84 µM)
inhibition [20]: Active
MIC (Staphylococcus aureus [17]): 1.5 µg/mL (≈ 4.84 µM)

SMILES: Cc1nn(C)c([N-]C(=O)Nc2ccc(Cl)c(Cl)c2)c1[N+]#N
MIC (Staphylococcus aureus [1]): 6.2 µg/mL (≈ 19.1 µM)
MIC (Staphylococcus aureus [2]): 6.2 µg/mL (≈ 19.1 µM)
MIC (Staphylococcus aureus [3]): 3.1 µg/mL (≈ 9.53 µM)
MIC (Staphylococcus aureus [4]): 25 µg/mL (≈ 76.9 µM)
MIC (Staphylococcus aureus [5]): 6.2 µg/mL (≈ 19.1 µM)
MIC (Staphylococcus aureus [6]): 3.1 µg/mL (≈ 9.53 µM)
MIC (Staphylococcus aureus [7]): 6.2 µg/mL (≈ 19.1 µM)
MIC (Staphylococcus aureus [8]): 3.1 µg/mL (≈ 9.53 µM)
MIC (Staphylococcus aureus [9]): 6.2 µg/mL (≈ 19.1 µM)

SMILES: Cc1nn(C)c([N-]C(=O)Nc2ccccc2)c1[N+]#N
MIC (Staphylococcus aureus [1]): 12.5 µg/mL (≈ 48.8 µM)
MIC (Staphylococcus aureus [2]): 6.2 µg/mL (≈ 24.2 µM)
MIC (Staphylococcus aureus [3]): 6.2 µg/mL (≈ 24.2 µM)
MIC (Staphylococcus aureus [4]): 50 µg/mL (≈ 195 µM)
MIC (Staphylococcus aureus [5]): 12.5 µg/mL (≈ 48.8 µM)
MIC (Staphylococcus aureus [6]): 25 µg/mL (≈ 97.6 µM)
MIC (Staphylococcus aureus [7]): 12.5 µg/mL (≈ 48.8 µM)
MIC (Staphylococcus aureus [8]): 12.5 µg/mL (≈ 48.8 µM)
MIC (Staphylococcus aureus [9]): 25 µg/mL (≈ 97.6 µM)

SMILES: CO[C@H]1/C=C/O[C@@]2(C)Oc3c(C)c(O)c4c(O)c(c(/C=N/N5CCN(C)CC5)c(O)c4c3C2=O)NC(=O)/C(C)=C\C=C\[C@H](C)[C@H](O)[C@@H](C)[C@@H](O)[C@@H](C)[C@H](OC(C)=O)[C@@H]1C [RIFAMPIN]
MIC (Staphylococcus aureus [1]): 0.015 µg/mL (≈ 0.0182 µM)
MIC (Staphylococcus aureus [2]): 0.015 µg/mL (≈ 0.0182 µM)
MIC (Staphylococcus aureus [21]): 0.008 µg/mL (≈ 0.00972 µM)
MIC (Staphylococcus aureus [3]): 1.25 µg/mL (≈ 1.52 µM)
MIC (Staphylococcus aureus [4]): 0.3 µg/mL (≈ 0.365 µM)
MIC (Staphylococcus aureus [5]): 0.015 µg/mL (≈ 0.0182 µM)
MIC (Staphylococcus aureus [6]): 0.6 µg/mL (≈ 0.729 µM)
MIC (Staphylococcus aureus [7]): 0.015 µg/mL (≈ 0.0182 µM)
MIC (Staphylococcus aureus [8]): 0.07 µg/mL (≈ 0.0851 µM)
MIC (Staphylococcus aureus [9]): 0.07 µg/mL (≈ 0.0851 µM)

The next lines start with results.

MIC (Staphylococcus aureus [1]): 6.2 µg/mL (≈ 21.4 µM)
MIC (Staphylococcus aureus [2]): 1.5 µg/mL (≈ 5.18 µM)
MIC (Staphylococcus aureus [3]): 3.1 µg/mL (≈ 10.7 µM)
MIC (Staphylococcus aureus [4]): 50 µg/mL (≈ 173 µM)
MIC (Staphylococcus aureus [5]): 25 µg/mL (≈ 86.3 µM)
MIC (Staphylococcus aureus [6]): 12.5 µg/mL (≈ 43.1 µM)
MIC (Staphylococcus aureus [7]): 25 µg/mL (≈ 86.3 µM)
MIC (Staphylococcus aureus [8]): 6.2 µg/mL (≈ 21.4 µM)
MIC (Staphylococcus aureus [9]): 12.5 µg/mL (≈ 43.1 µM)
SMILES: Cc1nn(C)c([N-]C(=O)Cc2ccc(Cl)cc2)c1[N+]#N

MIC (Staphylococcus aureus [1]): > 50 µg/mL
MIC (Staphylococcus aureus [2]): > 50 µg/mL
MIC (Staphylococcus aureus [3]): > 50 µg/mL
MIC (Staphylococcus aureus [4]): > 50 µg/mL
MIC (Staphylococcus aureus [5]): > 50 µg/mL
MIC (Staphylococcus aureus [6]): > 50 µg/mL
MIC (Staphylococcus aureus [7]): > 50 µg/mL
MIC (Staphylococcus aureus [8]): > 50 µg/mL
MIC (Staphylococcus aureus [9]): > 50 µg/mL
SMILES: CCCCOc1ccc(NC(=O)[N-]c2c([N+]#N)c(C)nn2C)c([N+](=O)[O-])c1

MIC (Staphylococcus aureus [1]): 3.1 µg/mL (≈ 12.1 µM)
MIC (Staphylococcus aureus [2]): 1.5 µg/mL (≈ 5.88 µM)
MIC (Staphylococcus aureus [3]): 3.1 µg/mL (≈ 12.1 µM)
MIC (Staphylococcus aureus [4]): 1.5 µg/mL (≈ 5.88 µM)
MIC (Staphylococcus aureus [5]): 3.1 µg/mL (≈ 12.1 µM)
MIC (Staphylococcus aureus [6]): 6.2 µg/mL (≈ 24.3 µM)
MIC (Staphylococcus aureus [7]): 6.2 µg/mL (≈ 24.3 µM)
MIC (Staphylococcus aureus [8]): 3.1 µg/mL (≈ 12.1 µM)
MIC (Staphylococcus aureus [9]): 6.2 µg/mL (≈ 24.3 µM)
SMILES: Cc1nn(C)c([N-]C(=O)Cc2ccccc2)c1[N+]#N
inhibition (Staphylococcus aureus [10]): inactive
inhibition at 3.1 µg/mL (Staphylococcus aureus [11]): 45.7%
inhibition (Staphylococcus aureus [12]): inactive

MIC (Staphylococcus aureus [1]): 6.2 µg/mL (≈ 20.6 µM)
MIC (Staphylococcus aureus [2]): 3.1 µg/mL (≈ 10.3 µM)
MIC (Staphylococcus aureus [3]): 100 µg/mL (≈ 332 µM)
MIC (Staphylococcus aureus [4]): 3.1 µg/mL (≈ 10.3 µM)
MIC (Staphylococcus aureus [5]): 6.2 µg/mL (≈ 20.6 µM)
MIC (Staphylococcus aureus [6]): 3.1 µg/mL (≈ 10.3 µM)
MIC (Staphylococcus aureus [7]): 6.2 µg/mL (≈ 20.6 µM)
MIC (Staphylococcus aureus [8]): > 100 µg/mL
MIC (Staphylococcus aureus [9]): 3.1 µg/mL (≈ 10.3 µM)
SMILES: Cc1nn(C)c([N-]C(=O)Nc2ccc([N+](=O)[O-])cc2)c1[N+]#N

MIC (Staphylococcus aureus [1]): > 50 µg/mL
MIC (Staphylococcus aureus [2]): > 50 µg/mL
MIC (Staphylococcus aureus [3]): > 50 µg/mL
MIC (Staphylococcus aureus [4]): > 50 µg/mL
MIC (Staphylococcus aureus [5]): > 50 µg/mL
MIC (Staphylococcus aureus [6]): > 50 µg/mL
MIC (Staphylococcus aureus [7]): > 50 µg/mL
MIC (Staphylococcus aureus [8]): > 50 µg/mL
MIC (Staphylococcus aureus [9]): > 50 µg/mL
SMILES: COc1ccc(NC(=O)[N-]c2c([N+]#N)c(C)nn2C)c([N+](=O)[O-])c1

MIC (Staphylococcus aureus [1]): 25 µg/mL (≈ 86 µM)
MIC (Staphylococcus aureus [2]): 6.2 µg/mL (≈ 21.3 µM)
MIC (Staphylococcus aureus [3]): 12.5 µg/mL (≈ 43 µM)
MIC (Staphylococcus aureus [4]): 3.1 µg/mL (≈ 10.7 µM)
MIC (Staphylococcus aureus [5]): 6.2 µg/mL (≈ 21.3 µM)
MIC (Staphylococcus aureus [6]): 12.5 µg/mL (≈ 43 µM)
MIC (Staphylococcus aureus [7]): 6.2 µg/mL (≈ 21.3 µM)
MIC (Staphylococcus aureus [8]): 6.2 µg/mL (≈ 21.3 µM)
MIC (Staphylococcus aureus [9]): 25 µg/mL (≈ 86 µM)
SMILES: Cc1nn(C)c([N-]C(=O)Nc2ccc(Cl)cc2)c1[N+]#N

MIC (Staphylococcus aureus [1]): 6.2 µg/mL (≈ 21.7 µM)
MIC (Staphylococcus aureus [2]): 6.2 µg/mL (≈ 21.7 µM)
MIC (Staphylococcus aureus [3]): 6.2 µg/mL (≈ 21.7 µM)
MIC (Staphylococcus aureus [4]): 25 µg/mL (≈ 87.6 µM)
MIC (Staphylococcus aureus [5]): 6.2 µg/mL (≈ 21.7 µM)
MIC (Staphylococcus aureus [6]): 6.2 µg/mL (≈ 21.7 µM)
MIC (Staphylococcus aureus [7]): 6.2 µg/mL (≈ 21.7 µM)
MIC (Staphylococcus aureus [8]): 3.1 µg/mL (≈ 10.9 µM)
MIC (Staphylococcus aureus [9]): 6.2 µg/mL (≈ 21.7 µM)
SMILES: COc1ccc(CC(=O)[N-]c2c([N+]#N)c(C)nn2C)cc1
inhibition at 3.1 µg/mL (Staphylococcus aureus [10]): 45.7%
inhibition at 3.1 µg/mL (Staphylococcus aureus [11]): 38%
inhibition at 3.1 µg/mL (Staphylococcus aureus [12]): 25%
